Substitutions are numbered along the chain they refer to. Read-outs that look alike come from different tables or passages of the source. Each block holds one compound with its values, some of them ahead of it.
How the values were obtained:
[1] = ref Marsh and Phil 1990; cited from earlier work
[2] = test system: rod and olfactory CNG channels; test: Comparison of DAG analogues on cloned CNG channels; format: biochemical; details: data not shown
[3] = biological target: T1, mutant rod CNG channel H468Q (H468Q and A483V), α homomultimer (Bos taurus, UniProt Q00194, A483V/H468Q); format: biochemical, bovine
T1 sequence (Q00194 1-690 H468Q/A483V): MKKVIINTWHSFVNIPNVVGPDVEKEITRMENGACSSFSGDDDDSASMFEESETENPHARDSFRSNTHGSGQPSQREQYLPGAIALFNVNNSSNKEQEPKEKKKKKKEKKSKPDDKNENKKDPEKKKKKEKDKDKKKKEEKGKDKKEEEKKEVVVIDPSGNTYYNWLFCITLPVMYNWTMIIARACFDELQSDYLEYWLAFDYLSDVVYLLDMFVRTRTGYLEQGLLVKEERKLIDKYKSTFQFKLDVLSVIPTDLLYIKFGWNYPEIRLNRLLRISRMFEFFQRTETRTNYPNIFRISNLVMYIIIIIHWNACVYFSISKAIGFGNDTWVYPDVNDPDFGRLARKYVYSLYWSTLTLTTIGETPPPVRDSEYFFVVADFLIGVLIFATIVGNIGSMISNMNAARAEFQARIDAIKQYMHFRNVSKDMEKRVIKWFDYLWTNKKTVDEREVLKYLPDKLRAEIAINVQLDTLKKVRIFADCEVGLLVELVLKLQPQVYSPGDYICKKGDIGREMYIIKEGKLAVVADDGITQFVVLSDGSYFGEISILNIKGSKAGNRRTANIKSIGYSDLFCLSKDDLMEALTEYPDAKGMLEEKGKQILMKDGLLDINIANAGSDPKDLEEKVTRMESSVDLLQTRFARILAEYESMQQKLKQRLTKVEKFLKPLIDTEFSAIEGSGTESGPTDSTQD

[4] = biological target: T2, CHM 13 rod/olfactory chimeric CNG channel (Bos taurus / Rattus norvegicus, UniProt Q00194+Q00195); test: DAG dose-response on chimera CHM13, inside-out patches from Xenopus oocytes; format: biochemical, bovine/rat; details: saturating 2 mM cGMP, six patches
T2 sequence (Q00194 1-690): T1 sequence (Q00194 1-690 H468Q/A483V) with Q468H, V483A
T2 sequence (Q00195 1-664): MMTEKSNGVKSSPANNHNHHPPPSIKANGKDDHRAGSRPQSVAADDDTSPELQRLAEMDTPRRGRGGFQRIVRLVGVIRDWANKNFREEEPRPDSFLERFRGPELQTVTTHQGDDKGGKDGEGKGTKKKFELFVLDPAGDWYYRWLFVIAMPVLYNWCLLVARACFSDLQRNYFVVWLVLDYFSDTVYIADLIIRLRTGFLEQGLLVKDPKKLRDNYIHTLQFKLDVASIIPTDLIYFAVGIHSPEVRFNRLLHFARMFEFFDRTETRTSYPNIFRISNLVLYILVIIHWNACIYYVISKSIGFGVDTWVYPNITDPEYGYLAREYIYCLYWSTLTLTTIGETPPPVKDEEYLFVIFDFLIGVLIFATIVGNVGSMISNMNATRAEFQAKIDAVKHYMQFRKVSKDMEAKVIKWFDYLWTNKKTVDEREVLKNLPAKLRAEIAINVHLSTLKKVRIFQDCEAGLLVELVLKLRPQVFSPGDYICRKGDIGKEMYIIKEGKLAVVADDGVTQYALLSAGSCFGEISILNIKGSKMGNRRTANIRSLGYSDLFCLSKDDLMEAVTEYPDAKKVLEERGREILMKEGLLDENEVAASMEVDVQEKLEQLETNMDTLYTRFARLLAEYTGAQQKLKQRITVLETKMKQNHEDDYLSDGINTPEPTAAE
How it was run: (§1)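 Chimera cRNA injected into Xenopus oocytes, held at 15°C overnight then 18°C for 1–10 d; vitelline membrane removed. […] 1,2-DiC8 from DMSO stock added stepwise to bath (0.05–48 μM; DMSO <1.2%). Leak-subtracted currents; Hill fit to averaged data, scaled to maximal inhibition.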

[5] = biological target: T3, mouse olfactory CNG channel (Mus musculus, UniProt Q62398); test: Single-channel recording of olfactory channel with DAG; format: biochemical; details: +80 mV, saturating cGMP, with and without DAG
T3 sequence (Q62398 1-664): T2 sequence (Q00195 1-664) with P50S, Q69R, V77I, D115G, G118D, V297A, D611E, T661A, A662V
How it was run: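 Three to five continuous 1-s records per condition, filtered at 5 kHz and sampled at 25 kHz. Amplitude histograms from full records were fit with Gaussians to obtain mean single-channel current.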

[6] = biological target: T4, CHM 3 rod/olfactory chimeric CNG channel (Bos taurus / Rattus norvegicus, UniProt Q00194+Q00195); test: DAG dose-response on chimera CHM3, inside-out patches from Xenopus oocytes; format: biochemical, bovine/rat; details: saturating 2 mM cGMP, 4 patches
T4 sequence (Q00194 with tags, fused parts or gaps): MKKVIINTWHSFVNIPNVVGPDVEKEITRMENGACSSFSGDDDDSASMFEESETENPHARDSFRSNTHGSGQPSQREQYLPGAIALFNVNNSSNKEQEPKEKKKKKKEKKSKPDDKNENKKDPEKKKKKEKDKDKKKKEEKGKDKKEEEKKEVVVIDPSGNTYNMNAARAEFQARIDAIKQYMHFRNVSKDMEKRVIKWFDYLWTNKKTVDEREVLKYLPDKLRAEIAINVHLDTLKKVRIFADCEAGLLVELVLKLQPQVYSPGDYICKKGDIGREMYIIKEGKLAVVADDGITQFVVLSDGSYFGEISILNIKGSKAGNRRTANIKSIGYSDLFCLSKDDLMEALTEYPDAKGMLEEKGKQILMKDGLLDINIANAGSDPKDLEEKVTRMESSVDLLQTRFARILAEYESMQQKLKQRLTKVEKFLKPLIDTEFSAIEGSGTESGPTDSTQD
T4 sequence (Q00195 147-381): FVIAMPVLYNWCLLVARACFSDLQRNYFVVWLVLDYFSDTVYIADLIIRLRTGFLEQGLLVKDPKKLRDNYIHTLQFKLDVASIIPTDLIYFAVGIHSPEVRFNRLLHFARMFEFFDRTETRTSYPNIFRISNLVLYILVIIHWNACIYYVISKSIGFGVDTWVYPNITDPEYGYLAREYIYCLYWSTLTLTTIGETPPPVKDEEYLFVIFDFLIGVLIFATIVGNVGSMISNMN
How it was run: as §1

[7] = biological target: T5, bovine rod CNG channel (CNG1, α homomultimer) (Bos taurus, UniProt Q00194); format: biochemical
T5 sequence (Q00194 1-690): T1 sequence (Q00194 1-690 H468Q/A483V) with Q468H, V483A

[8] = biological target: T6, rat olfactory CNG channel (CNG2, α homomultimer) (Rattus norvegicus, UniProt Q00195); format: biochemical
T6 sequence (Q00195 1-664): T2 sequence (Q00195 1-664)

[9] = biological target: T7, CHM 11 rod/olfactory chimeric CNG channel (Bos taurus / Rattus norvegicus, UniProt Q00194+Q00195); test: DAG dose-response on chimera CHM11, inside-out patches from Xenopus oocytes; format: biochemical, bovine/rat; details: saturating 2 mM cGMP, five patches
T7 sequence (Q00194 1-690): T1 sequence (Q00194 1-690 H468Q/A483V) with Q468H, V483A
T7 sequence (Q00195 1-664): T2 sequence (Q00195 1-664)
How it was run: as §1

[10] = test system: CNG channels; details: ref Fodor et al. 1997; cited from earlier work

Structure (SMILES): CCCCCCCC(=O)OC[C@H](COP(=O)([O-])OCC[N+](C)(C)C)OC(=O)CCCCCCC [1,2-dioctanoyl phosphatidylcholine]
critical micelle concentration [1]: 270 µM

Structure (SMILES): CCCCCCCC(=O)OCC(O)COC(=O)CCCCCCC [1,3-DiC8]
effectiveness of inhibition relative to 1,2-DiC8 [2]: just as effective as 1,2-DiC8

IC50 [3]: 0.33 µM
single-channel amplitude with DAG ([3]; +80 mV, saturating cGMP, with and without 0.25 μM DAG, patch with two channels): 2.1 pA
extent of inhibition by DAG ([3]; saturating cGMP): fully inhibited
Hill coefficient n of DAG inhibition [4]: 2.8
single-channel amplitude with DAG [5]: 3.2 pA
Hill coefficient n of DAG inhibition [6]: 1.6
factor of increase of cGMP K1/2 ([7]; 0.5 μM DAG): 3.2
reduction in the maximal current with DAG ([7]; 0.5 μM DAG, cGMP dose-response): 29%
IC50 ([7]; IC50 for DAG inhibition, saturating 2 mM cGMP, 11 patches): 0.83 µM
Hill coefficient n of DAG inhibition ([7]; low cGMP (~30 μM), single patch): 1.3
DAG concentration completely suppressing cGMP-activated currents ([7]; saturating 2 mM cGMP): ~3 µM
Hill coefficient n of DAG inhibition ([7]; saturating 2 mM cGMP): 1.7
INmax (maximal inhibition by DAG) ([7]; saturating 2 mM cGMP): 100%
factor of increase of cGMP K1/2 ([8]; 0.5 μM DAG): 2.2
reduction in the maximal current with DAG ([8]; 0.5 μM DAG, cGMP dose-response): 3%
inhibition of cGMP-activated current by DAG ([8]; 0.5 μM DAG, saturating 100 μM cGMP): small effect
Hill coefficient n of DAG inhibition ([8]; low cGMP (1.5 μM), single patch): 1.4
Hill coefficient n of DAG inhibition ([8]; saturating 100 μM cGMP): 1.4
INmax (maximal inhibition by DAG) ([8]; saturating 100 μM cGMP): 31%
suppression of cGMP-activated currents at high DAG ([8]; saturating (100 μM) cGMP, DAG as high as 12 μM): only partial suppression
difference between DAG IC50 of rod and olfactory channel ([8]; saturating cGMP, rod vs olfactory): approximately a fourfold difference
Hill coefficient n of DAG inhibition [9]: 1.6
Structure (SMILES): CCCCCCCC(=O)OC[C@H](CO)OC(=O)CCCCCCC [DAG, 1,2-dioctanoyl-sn-glycerol]

EC50 ([8]; read-out: K1/2 for activation by cGMP, with 0.5 μM DAG, +100 mV, single patch): 4 µM
Hill coefficient n of cGMP activation ([8]; with 0.5 μM DAG): 2.8
Hill coefficient n of cGMP activation ([8]; without DAG): 2.8
Structure (SMILES): Nc1nc2c(ncn2[C@@H]2O[C@@H]3COP(=O)(O)O[C@H]3[C@H]2O)c(=O)[nH]1 [cGMP]

Structure (SMILES): CCCCNc1ccc(C(=O)OCCN(C)C)cc1 [tetracaine]
Hill coefficient of inhibition [10]: ~1

From publication PMC2231817 (The Journal of General Physiology, 2000)
